Test results: ChEMBL document CHEMBL1155221, “Identification of novel indanylsulfonamide guanylhydrazones as potent 5-HT6 serotonin receptor antagonists” (J Med Chem, 2009)
pIC50, pKi: −log10 of the molar value.

How the values were obtained:
[1] = target: T1, 5-hydroxytryptamine receptor 6 (Homo sapiens, UniProt P50406); experiment: Displacement of [3H]LSD from human recombinant 5HT6 receptor expressed in HEK293 cells after 60 mins by liquid scintillation counting; type: cell-based
Procedure, shortened: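 Competition binding on membranes from HEK-293 cells expressing recombinant human 5-HT6 receptor, with [3H]-LSD as radioligand. […] Values are mean ± SEM of three experiments.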

[2] = target: T2, 5-hydroxytryptamine receptor 2C (Homo sapiens, UniProt P28335); experiment: Inhibition of human 5HT2C receptor
T2 sequence (P28335 whole entry): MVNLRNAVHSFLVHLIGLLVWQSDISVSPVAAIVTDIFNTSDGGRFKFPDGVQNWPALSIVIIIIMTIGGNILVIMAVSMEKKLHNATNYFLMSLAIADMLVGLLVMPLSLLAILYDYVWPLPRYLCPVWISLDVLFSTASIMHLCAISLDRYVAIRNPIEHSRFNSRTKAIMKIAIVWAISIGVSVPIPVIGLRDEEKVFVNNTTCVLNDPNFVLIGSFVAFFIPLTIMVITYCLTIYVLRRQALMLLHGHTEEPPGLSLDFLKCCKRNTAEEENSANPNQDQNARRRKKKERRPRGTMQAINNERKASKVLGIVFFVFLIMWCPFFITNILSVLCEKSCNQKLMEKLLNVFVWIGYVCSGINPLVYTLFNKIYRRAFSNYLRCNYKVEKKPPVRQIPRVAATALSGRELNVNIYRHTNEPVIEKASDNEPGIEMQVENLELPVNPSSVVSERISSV

[3] = target: T3, 5-hydroxytryptamine receptor 1A (Homo sapiens, UniProt P08908); experiment: Inhibition of human 5HT1A receptor
T3 sequence (P08908 whole entry): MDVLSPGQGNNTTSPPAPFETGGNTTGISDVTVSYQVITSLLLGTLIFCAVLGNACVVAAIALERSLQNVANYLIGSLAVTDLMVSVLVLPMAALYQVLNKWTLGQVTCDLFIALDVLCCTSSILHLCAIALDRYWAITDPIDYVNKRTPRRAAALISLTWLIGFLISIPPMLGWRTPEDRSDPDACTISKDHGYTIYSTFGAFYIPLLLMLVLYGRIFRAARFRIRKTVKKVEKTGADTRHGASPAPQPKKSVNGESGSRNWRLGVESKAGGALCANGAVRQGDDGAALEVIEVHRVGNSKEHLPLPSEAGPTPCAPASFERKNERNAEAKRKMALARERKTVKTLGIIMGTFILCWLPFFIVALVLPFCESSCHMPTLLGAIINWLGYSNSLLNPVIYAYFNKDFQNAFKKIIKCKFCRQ

[4] = target: Sodium-dependent serotonin transporter (Homo sapiens, UniProt P31645); experiment: Inhibition of human SERT
[5] = target: T1, 5-hydroxytryptamine receptor 6; experiment: Antagonist activity at human 5HT6 receptor expressed in HEK293F cells assessed as inhibition of 5-HT-stimulated cAMP production at […] after 30 mins by HTRF assay relative to (+/-)-6-chloro-N-(3-(1-methylpyrrolidin-3-yl)-1H-inden-5-yl)imidazo[2,1-b]thiazole-5-sulfonamide; type: functional, cell-based
[6] = target: T1, 5-hydroxytryptamine receptor 6; experiment: Inhibition of [3H]LSD binding to human recombinant 5HT6 receptor expressed in HEK293 cells at 100 nM after 60 mins by liquid scintillation counting; type: cell-based
Procedure, shortened: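 Single-point competition at 100 nM test compound against [3H]-LSD on membranes from HEK-293 cells expressing recombinant human 5-HT6 receptor. Percent inhibition of radioligand binding reported.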

[7] = target: T1, 5-hydroxytryptamine receptor 6; experiment: Antagonist activity at human 5HT6 receptor expressed in HEK293F cells assessed as inhibition of 5-HT-stimulated cAMP production after 30 mins by HTRF assay; type: functional, cell-based
Procedure, shortened: (§1)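 HEK-293F cells stably expressing human 5-HT6 receptor. Compounds were tested against 5-HT-stimulated cAMP production, with cAMP read by homogeneous time-resolved fluorescence (HTRF). Antagonism expressed as Imax and IC50. Data are mean ± SEM of three experiments.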

[8] = target: T4, Adrenergic receptor alpha-1 (Rattus norvegicus, UniProt P15823+P23944+P43140); experiment: Inhibition of rat alpha 1 adrenoceptor
T4 sequence (P15823 whole entry): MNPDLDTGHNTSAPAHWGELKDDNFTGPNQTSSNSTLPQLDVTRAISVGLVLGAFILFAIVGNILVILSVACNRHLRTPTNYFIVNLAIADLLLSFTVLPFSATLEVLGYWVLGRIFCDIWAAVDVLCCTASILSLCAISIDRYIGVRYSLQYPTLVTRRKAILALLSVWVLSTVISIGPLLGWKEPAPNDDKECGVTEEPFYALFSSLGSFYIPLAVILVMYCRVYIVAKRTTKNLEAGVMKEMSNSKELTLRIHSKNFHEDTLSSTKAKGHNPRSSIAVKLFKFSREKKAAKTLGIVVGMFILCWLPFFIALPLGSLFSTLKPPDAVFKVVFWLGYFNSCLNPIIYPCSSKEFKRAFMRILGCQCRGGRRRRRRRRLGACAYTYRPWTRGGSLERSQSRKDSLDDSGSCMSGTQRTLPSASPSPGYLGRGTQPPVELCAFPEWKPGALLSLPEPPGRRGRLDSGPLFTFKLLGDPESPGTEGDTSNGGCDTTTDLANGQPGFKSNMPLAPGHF
T4 sequence (P23944 whole entry): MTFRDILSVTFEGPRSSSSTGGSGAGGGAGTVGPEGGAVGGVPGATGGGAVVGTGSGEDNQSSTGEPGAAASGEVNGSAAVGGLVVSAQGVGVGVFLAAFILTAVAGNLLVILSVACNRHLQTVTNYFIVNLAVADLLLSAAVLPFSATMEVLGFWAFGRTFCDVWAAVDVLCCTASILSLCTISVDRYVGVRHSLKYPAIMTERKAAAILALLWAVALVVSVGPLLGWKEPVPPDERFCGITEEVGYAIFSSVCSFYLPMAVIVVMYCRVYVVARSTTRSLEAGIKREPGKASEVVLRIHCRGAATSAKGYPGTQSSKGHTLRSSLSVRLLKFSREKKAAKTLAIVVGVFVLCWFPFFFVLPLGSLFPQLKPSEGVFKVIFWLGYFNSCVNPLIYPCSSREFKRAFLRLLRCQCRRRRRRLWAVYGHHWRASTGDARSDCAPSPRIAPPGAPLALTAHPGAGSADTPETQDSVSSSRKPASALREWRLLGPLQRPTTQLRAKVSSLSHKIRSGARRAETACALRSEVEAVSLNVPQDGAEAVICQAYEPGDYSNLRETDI
T4 sequence (P43140 whole entry): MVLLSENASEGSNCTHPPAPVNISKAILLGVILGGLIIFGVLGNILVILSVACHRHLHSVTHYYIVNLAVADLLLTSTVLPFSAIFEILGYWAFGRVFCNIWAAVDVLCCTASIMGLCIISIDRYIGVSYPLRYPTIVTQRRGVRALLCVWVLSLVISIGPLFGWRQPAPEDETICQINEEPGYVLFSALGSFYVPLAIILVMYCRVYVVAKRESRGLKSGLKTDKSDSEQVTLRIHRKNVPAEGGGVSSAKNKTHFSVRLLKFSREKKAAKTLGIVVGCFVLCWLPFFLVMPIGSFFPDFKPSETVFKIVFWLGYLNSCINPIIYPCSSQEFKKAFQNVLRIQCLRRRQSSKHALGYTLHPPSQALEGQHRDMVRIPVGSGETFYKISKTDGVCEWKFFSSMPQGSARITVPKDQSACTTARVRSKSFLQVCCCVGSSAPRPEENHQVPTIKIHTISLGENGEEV

[9] = target: T5, Adrenergic receptor alpha-2 (Homo sapiens, UniProt P08913+P18825+P18089); experiment: Inhibition of human alpha 2 adrenoceptor
T5 sequence (P08913 whole entry): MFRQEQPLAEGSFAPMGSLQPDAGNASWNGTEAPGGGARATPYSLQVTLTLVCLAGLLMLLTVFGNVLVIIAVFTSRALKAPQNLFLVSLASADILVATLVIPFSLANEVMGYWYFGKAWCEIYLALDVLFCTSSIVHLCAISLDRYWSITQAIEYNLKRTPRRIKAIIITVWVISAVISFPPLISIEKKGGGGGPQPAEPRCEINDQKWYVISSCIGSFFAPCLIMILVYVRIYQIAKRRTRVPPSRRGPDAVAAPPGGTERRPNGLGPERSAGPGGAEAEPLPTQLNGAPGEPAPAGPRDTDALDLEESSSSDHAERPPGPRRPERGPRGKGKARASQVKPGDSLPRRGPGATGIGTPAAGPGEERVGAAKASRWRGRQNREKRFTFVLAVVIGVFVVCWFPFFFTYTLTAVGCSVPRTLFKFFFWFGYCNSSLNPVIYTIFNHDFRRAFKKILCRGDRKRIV
T5 sequence (P18825 whole entry): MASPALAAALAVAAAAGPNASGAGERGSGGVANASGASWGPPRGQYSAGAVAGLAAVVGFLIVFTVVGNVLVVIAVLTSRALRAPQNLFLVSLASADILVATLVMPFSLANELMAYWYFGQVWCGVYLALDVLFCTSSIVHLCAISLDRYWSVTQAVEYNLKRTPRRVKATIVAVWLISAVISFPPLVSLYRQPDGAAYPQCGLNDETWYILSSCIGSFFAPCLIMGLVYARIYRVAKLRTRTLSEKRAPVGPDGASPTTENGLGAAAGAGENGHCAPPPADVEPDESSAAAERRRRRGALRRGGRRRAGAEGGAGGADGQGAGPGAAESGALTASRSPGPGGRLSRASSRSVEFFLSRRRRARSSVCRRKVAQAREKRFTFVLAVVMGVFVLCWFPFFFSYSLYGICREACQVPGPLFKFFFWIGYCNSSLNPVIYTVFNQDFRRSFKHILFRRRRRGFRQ
T5 sequence (P18089 whole entry): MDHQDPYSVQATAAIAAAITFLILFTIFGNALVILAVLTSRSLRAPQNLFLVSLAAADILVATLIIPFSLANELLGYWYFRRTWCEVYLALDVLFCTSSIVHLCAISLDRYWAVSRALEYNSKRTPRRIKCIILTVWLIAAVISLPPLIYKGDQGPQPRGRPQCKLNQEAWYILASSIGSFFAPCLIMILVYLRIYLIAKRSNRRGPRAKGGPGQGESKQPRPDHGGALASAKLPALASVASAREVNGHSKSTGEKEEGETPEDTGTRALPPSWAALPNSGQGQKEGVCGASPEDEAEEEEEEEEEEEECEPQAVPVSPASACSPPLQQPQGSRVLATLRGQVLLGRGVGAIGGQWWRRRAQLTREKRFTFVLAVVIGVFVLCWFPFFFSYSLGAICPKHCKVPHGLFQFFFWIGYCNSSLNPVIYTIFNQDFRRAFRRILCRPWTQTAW

[10] = target: T1, 5-hydroxytryptamine receptor 6; experiment: Antagonist activity at human 5HT6 receptor expressed in HEK293F cells assessed as inhibition of 5-HT-stimulated cAMP production at […] after 30 mins by HTRF assay; type: functional, cell-based; procedure, shortened: as §1
[11] = target: T1, 5-hydroxytryptamine receptor 6; experiment: Displacement of [3H]LSD from human cloned 5HT6 receptor expressed in human HeLa cells; type: cell-based

Sequence of Sodium-dependent serotonin transporter (P31645 whole entry): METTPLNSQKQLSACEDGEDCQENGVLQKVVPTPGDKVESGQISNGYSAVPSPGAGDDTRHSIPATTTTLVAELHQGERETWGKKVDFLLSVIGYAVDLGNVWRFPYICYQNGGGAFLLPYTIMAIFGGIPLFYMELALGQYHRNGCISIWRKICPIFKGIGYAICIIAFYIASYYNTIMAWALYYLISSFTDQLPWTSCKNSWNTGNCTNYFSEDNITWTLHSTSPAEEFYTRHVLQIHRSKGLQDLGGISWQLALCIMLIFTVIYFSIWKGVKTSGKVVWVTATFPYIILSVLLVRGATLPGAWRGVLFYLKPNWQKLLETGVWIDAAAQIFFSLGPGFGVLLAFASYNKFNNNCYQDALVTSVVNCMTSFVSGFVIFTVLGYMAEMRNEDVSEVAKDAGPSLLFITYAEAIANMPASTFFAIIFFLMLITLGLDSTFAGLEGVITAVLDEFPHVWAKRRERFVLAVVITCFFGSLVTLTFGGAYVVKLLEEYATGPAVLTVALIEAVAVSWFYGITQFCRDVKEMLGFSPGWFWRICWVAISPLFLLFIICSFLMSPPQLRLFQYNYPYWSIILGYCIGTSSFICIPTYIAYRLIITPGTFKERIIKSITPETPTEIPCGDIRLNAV
T1 sequence (P50406 whole entry): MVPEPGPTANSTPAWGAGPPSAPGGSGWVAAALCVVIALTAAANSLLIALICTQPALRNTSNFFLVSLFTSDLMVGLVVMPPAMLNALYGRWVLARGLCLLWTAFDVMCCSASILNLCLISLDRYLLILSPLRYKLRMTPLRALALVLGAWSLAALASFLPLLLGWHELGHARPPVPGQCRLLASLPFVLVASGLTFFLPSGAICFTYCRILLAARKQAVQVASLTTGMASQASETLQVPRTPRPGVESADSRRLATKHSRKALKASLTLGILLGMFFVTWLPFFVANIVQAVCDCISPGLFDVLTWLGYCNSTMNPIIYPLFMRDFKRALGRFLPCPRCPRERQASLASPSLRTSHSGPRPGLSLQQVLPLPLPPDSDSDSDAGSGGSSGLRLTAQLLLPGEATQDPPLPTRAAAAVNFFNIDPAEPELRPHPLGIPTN

| pKi [1] | pIC50 [2] | pIC50 [3] | pIC50 [4] | Imax [5] | inhibition [6] | pIC50 [7] | pIC50 [8] | IC50 [9] | Imax [10] | pIC50 [9] | pKi [11] | Structure (SMILES) |
| --- | --- | --- | --- | --- | --- | --- | --- | --- | --- | --- | --- | --- |
| 8.92 | < 5.00 | < 5.00 | < 5.00 | 127% | > 80% | 7.02 | < 6.00 | > 1 ×10⁴ nM |  |  |  | Cl.N=C(N)N/N=C1\CCc2ccc(NS(=O)(=O)c3c(Cl)nc4sccn34)cc21 |
| 8.52 |  |  |  |  | > 80% | 5.80 |  |  | 100% |  |  | CN1CCC(C2=CCc3ccc(NS(=O)(=O)c4c(Cl)nc5sccn45)cc32)C1 (stereo not drawn) |
|  |  |  |  |  | 77% |  |  |  |  |  |  | CC1(C)C/C(=N\NC2=NCCN2)c2cc(NS(=O)(=O)c3c(Cl)nc4sccn34)ccc21 |
| 8.80 | < 6.00 | < 6.00 | < 6.00 | 157% | > 80% | 7.24 | < 6.00 |  |  | < 6.00 |  | CC1Cc2ccc(NS(=O)(=O)c3c(Cl)nc4sccn34)cc2/C1=N/NC(=N)N.Cl (racemic) |
| 8.39 |  | < 6.00 |  | 102% | > 80% | 7.27 |  |  |  | < 6.00 |  | CN(c1ccc2c(c1)/C(=N/NC(=N)N)CC2)S(=O)(=O)c1c(Cl)nc2sccn12.Cl |
| 8.66 | < 5.00 |  | < 5.00 | 173% | > 80% | 6.75 | < 6.00 | > 1 ×10⁴ nM |  |  |  | O=S(=O)(Nc1ccc2c(c1)/C(=N/NC1=NCCN1)CC2)c1c(Cl)nc2sccn12 |
|  |  |  |  |  | 2% |  |  |  |  |  |  | N=C(N)N/N=C1\CCc2c(NS(=O)(=O)c3c(Cl)nc4sccn34)cccc21 |
| 8.28 | < 6.00 | < 6.00 | < 5.00 | 146% | > 80% | 6.62 |  | > 1 ×10⁴ nM |  |  |  | CC1(C)C/C(=N\NC(=N)N)c2cc(NS(=O)(=O)c3c(Cl)nc4sccn34)ccc21.Cl |
|  |  |  |  |  |  |  |  |  |  |  | ≥ 8.10 | C/C(=N\NC(=N)N)c1cn(S(=O)(=O)c2ccc(N)cc2)c2ccccc12 |
| 7.15 |  |  |  |  | > 80% |  |  |  |  |  |  | CN1CCOc2ccc(S(=O)(=O)Nc3ccc4c(c3)/C(=N\NC3=NCCN3)CC4)cc21 |
| 8.59 |  | < 5.00 |  | 173% | > 80% | 7.33 |  |  |  | < 6.00 |  | Cl.N=C(N)N/N=C1\CCc2cc(NS(=O)(=O)c3c(Cl)nc4sccn34)ccc21 |
| 7.21 |  | < 6.00 |  | 127% | > 80% | 7.28 |  |  |  | < 6.00 |  | Cl.N=C(N)N/N=C1\CCc2ccc(NS(=O)(=O)c3ccc4ccccc4c3)cc21 |
| 7.59 |  | < 6.00 |  | 187% | > 80% | 6.24 |  |  |  |  |  | CN1CCOc2ccc(S(=O)(=O)Nc3ccc4c(c3)/C(=N/NC(=N)N)CC4)cc21 |
|  |  |  |  |  |  |  |  |  |  |  | 9.00 | COc1ccc(S(=O)(=O)Nc2ccc3[nH]cc(/C(C)=N/NC(=N)N)c3c2)cc1 |
|  |  |  |  |  |  |  |  |  |  |  | ≥ 8.10 | C/C(=N\NC(=N)N)c1cn(S(=O)(=O)c2c(Cl)nc3sccn23)c2ccccc12 |
